The list is not random: actives were taken first. Their share in the collection is about 1.7%.
Runt-SMMHC FRET = inhibitors of human RUNX1 Runt domain binding to CBFb-SMMHC. Q01196+Q13951. Cerulean-Runt/Venus-CBFb-SMMHC FRET ratio 530/480, 1 h. inhibition, % at 20 µM. actives 0.74% (n = 220,000);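 active = mean inhibition across duplicate retests at 20 µM reaching about 50%, limit read from the data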;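 also: 0% = DMSO wells and 100% = wells with excess untagged CBFb-SMMHC; inhibitors lower the FRET ratio by blocking Runt binding to CBFb-SMMHC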
Rce1 inh = inhibitors of yeast Ras-converting enzyme; actives 0.27% (n = 290,000); AID 2563; calls only; Q03530; yeast membranes, quenched prenylated peptide cleavage fluorescence;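 active = fall in fluorescence gain of 50% or more versus controls, with final raw signal at or below 3038400; inconclusive = same 50% fall but final raw signal above 3038400; inactive = fall in fluorescence gain under 50%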;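 also: plate controls were neutral control wells for no effect and wells lacking membranes for full effect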
Target sequence (Q03530 whole entry, looked up): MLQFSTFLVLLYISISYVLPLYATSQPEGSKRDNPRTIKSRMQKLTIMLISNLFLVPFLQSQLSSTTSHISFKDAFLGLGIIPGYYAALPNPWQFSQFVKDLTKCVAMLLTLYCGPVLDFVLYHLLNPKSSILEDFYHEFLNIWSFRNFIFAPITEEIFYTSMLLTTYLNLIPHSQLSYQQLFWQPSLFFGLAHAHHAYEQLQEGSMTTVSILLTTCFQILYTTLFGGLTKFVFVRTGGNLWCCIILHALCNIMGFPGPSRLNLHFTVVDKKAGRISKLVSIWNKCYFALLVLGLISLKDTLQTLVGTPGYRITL
Vif inh = HIV Vif inhibition; HEK293T cells, Vif self-association by quenched fluorescence, imaging, 24 h; inhibition, % at 7.49 µM; actives 0.35% (n = 340,000); in the data active = inhibition above about 50%, passing the limit was not always enough; inconclusive = no clear call, values can overlap the other calls; inactive = below about 31%
Runt-CBFb FRET = blocks binding of human RUNX1 Runt domain to CBFb. Q01196+Q13951. Cerulean-Runt/Venus-CBFb FRET ratio 530/480, 1 h. inhibition, % at 20 µM. actives 0.46% (n = 220,000);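 active = inhibition over about 50% at 20 µM in the single-dose screen, limit read from the data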;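 also: 0% = DMSO wells and 100% = excess unlabeled CBFb competitor control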
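System: Cerulean-labeled Runt domain protein | Quantity: 100 nM of each labeled protein | Schedule: 1 h compound exposure, room temperature | Detection: Fluorescence energy transfer, 422 nm excitation, 530/480 nm emission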
RanGTP-Impb inh = inhibitors of RanGTP-importin-beta interaction, primary screen, biochemical, FRET, CFP-Ran, YFP-importin-beta, homogeneous | cell-free CFP-Ran/YFP-importin-beta FRET ratio | inhibition, % (test concentration not listed) | actives 1.1% (n = 300,000) | AID 2216;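 active = more than half of the replicate wells show a fall in the fluorescence ratio signal beyond about 16%, limit read from the data, passing the limit was not always enough; inconclusive = exactly half of the replicate wells pass the set limit; inactive = fewer than half of replicates pass the limit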;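 also: 0% = DMSO wells and 100% = Ran loaded with GDP instead of GTP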
YIC counter = counter-screen YIC FRET for RanGTP-importin-beta inhibitors; shares compounds with RanGTP-Impb inh; AID 435026; actives 40% (n = 1,000); Purified YIC probe, intramolecular FRET ratio YFP/CFP; IC50, µM;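 active = fitted half-maximal inhibitory concentration no more than tenfold above the top dose tested; inconclusive = flat fit with 30 to 70% activity, or poor fit; inactive = half-maximal concentration beyond tenfold above the top dose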
Active calls of the source: *; i = inactive; ? = inconclusive; nt = no result given.

SMILES	Runt-SMMHC FRET	Rce1 inh	Vif inh	Runt-CBFb FRET	RanGTP-Impb inh	YIC counter
O=C(O)Cn1cc(/C=C2\SC(=O)N(c3ccccc3)C2=O)c2ccccc21	28.6	i	13.0	14.2	24.1*	38.9*
CN1/C(=C\C(=O)COC(=O)c2ccc(O)c(O)c2)C(C)(C)c2ccccc21	-0.1	i	nt	7.7	?	nt
Cc1ccc(-n2nc3c(=O)n(CC(=O)NCCc4cccs4)nc(C)c3c2C)cc1	nt	i	1.2	nt	1.8	nt
COc1ccc(-c2c(C)c3ccc(O)cc3oc2=O)cc1OC	nt	i	27.7	nt	20.0*	34.3*
CCc1cc(=O)oc2c(CN3CCN(C)CC3)c(O)ccc12	nt	i	nt	nt	4.0	nt
CN1CCN(c2cc(=O)n(C3CCCCC3)c(=O)[nH]2)CC1	3.2	i	4.9	0.7	10.4	nt
Cc1cc(Nc2ccccc2)nc2cc(O)ccc12	63.8*	i	20.6	42.6	18.5*	49.2*
CNS(=O)(=O)c1cc(OC)c(OC)cc1CC(=O)OC	1.7	i	2.4	0.0	20.8*	>50
C=C(C)Cn1c(SCC(=O)O)nnc1-c1ccc(OC)cc1	1.0	i	-2.4	-1.0	21.7*	>50
Cc1cc(S(=O)(=O)N2CCN(c3c(C)cccc3C)CC2)ccc1F	-4.7	i	-19.7	1.0	22.0*	>50
O=C(Oc1c(CN2CCOCC2)cc(Cl)c2cccnc12)c1ccccc1	4.5	i	8.0	nt	15.5*	>50
O=C(COC(=O)[C@H](Cc1ccccc1)NC(=O)c1ccco1)Nc1ccccc1OC(F)F	nt	nt	-4.6	nt	nt	nt
Cc1ccc(N(CC(=O)NC(C)C)C(=O)CCC(=O)Nc2ccccn2)c(C)c1	nt	nt	11.7	nt	nt	nt
O=C(Nc1cnc2ccccc2c1)c1cccc(-n2cnnn2)c1	-9.1	i	10.7	1.7	18.7*	>50
N=c1c(S(=O)(=O)c2ccc(Cl)cc2)cc2c(=O)n3ccccc3nc2n1Cc1cccnc1	nt	i	0.9	nt	32.9*	?
O=C(Cc1ccccc1C(=O)O)Nc1cccc2ccccc12	nt	nt	-6.3	nt	21.1*	>50
CC(C)COC(=O)N1CCCCC1c1cc(C(=O)NCc2ccccc2)no1 (stereo unspecified)	nt	nt	-10.2	nt	nt	nt
S=c1[nH]nc(-c2ccccc2)n1/N=C/c1cccc(Br)c1	nt	i	8.0	nt	1.3	nt
Cc1[nH]nc2c1C(c1ccoc1)C(C#N)=C(N)O2 (stereo unspecified)	nt	i	6.2	nt	20.9*	>50
CC1(C)CNC(=O)C=C(c2ccccc2)C1	2.3	i	-14.6	-0.1	22.9*	>50
Cc1ccc(NC(=O)COC(=O)Cc2ccsc2)c(C)c1	0.2	i	16.3	0.2	18.7*	>50
O=C(NCc1ccc2c(c1)OCO2)c1ccc2c(c1)C(=O)N(Cc1cccnc1)C2=O	-0.3	i	-0.7	2.3	24.7	nt
CN(CC(=O)Nc1ccc(F)c(F)c1F)C(=O)Cc1ccc(S(=O)(=O)N2CCOCC2)s1	nt	nt	-0.4	nt	nt	nt
COC(CN(C)C(=O)c1cn(C)c2ccc(S(=O)(=O)N(C)C3CCCCC3)cc2c1=O)OC	nt	i	6.2	nt	1.8	nt
CCN(CC)c1ccc(CNc2ccc3c(c2)ncn3C(C)(C)C)cc1	nt	i	nt	nt	-3.1	nt
SMILES	Runt-SMMHC FRET	Rce1 inh	Vif inh	Runt-CBFb FRET	RanGTP-Impb inh	YIC counter
CCCCN1C(=O)C(=O)N(CC(=O)N2CCc3ccccc32)C1=O	nt	nt	3.8	nt	nt	nt
CC1(C)CC(=O)C/C(=N\NC(=O)C2CC23CCC3)C1 (stereo unspecified)	0.6	nt	nt	2.0	18.2*	>50
CCOc1ccc(C2=Nn3c(nnc3-c3ccccc3OC)SC2)cc1	2.2	i	12.1	-6.2	-0.7	nt
CN(C)c1nc(-c2ccccc2)cc(C(F)(F)F)c1C#N	94.8*	i	-2.2	37.7	29.4*	10.4*
O=S(=O)(NC1=NCCC1)c1cccc(NC(=S)NCCc2ccccc2)c1	-12.7	i	nt	-4.5	-0.4	nt
c1c2c(cc3sc(N4CCOCC4)nc13)OCCO2	-0.5	i	29.1	0.1	22.8*	>50
NC(=O)c1cc2cc(Cl)ccc2oc1=O	-7.0	i	-5.6	-2.2	-2.1	nt
CC(OC(=O)Cc1c(F)cccc1Cl)C(=O)NC1CCCCC1C (stereo unspecified)	nt	nt	-2.6	nt	nt	nt
COCCN(C(=O)CN1CCc2ccccc21)c1c(N)n(Cc2ccccc2)c(=O)[nH]c1=O	nt	nt	-1.1	nt	nt	nt
CC(=O)c1ccc(-c2cccs2)s1	142.6*	i	3.2	78.4*	18.6*	28.9*
CSc1ncccc1C(=O)OCC(=O)c1cc2ccccc2o1	0.0	i	1.2	-4.0	19.4*	>50
CSc1ccccc1NC(=O)COC(=O)c1ccc(-n2nc(C)cc2C)cc1	nt	nt	-4.1	nt	nt	nt
Cc1cc(Cl)ccc1C(=O)C1CCCN(C(=O)c2n[nH]c3c2CCCC3)C1 (stereo unspecified)	1.2	i	-10.3	-1.9	20.7*	>50
N#Cc1c(-c2ccc3c(c2)OCO3)ccn2nc(-c3cccc(C(F)(F)F)c3)nc12	30.3	i	?	-6.3	20.3*	21.9*
CCOc1ccc2nc(SCC(=O)NCc3ccc4c(c3)OCO4)[nH]c2c1	4.4	i	nt	2.0	29.7*	>50
O=C(O)C1CCN(C(=O)CSc2nc3cc(Cl)ccc3c(=O)n2Cc2ccccc2)CC1	nt	nt	-8.6	nt	4.7	nt
Cc1cccc(C)c1OCC(=O)OC/C(O)=C(\C#N)c1nc2ccccc2[nH]1	1.0	i	0.2	3.1	26.0*	>50
CC1=CC2=NC(=O)/C(=C\c3cc(C)n(-c4ccccc4)c3C)C(=N)N2O1	-7.0	i	-13.0	-0.8	-3.7	nt
COc1ccc(N2C(=O)CC(C#N)=C2N)cc1	-6.9	i	-3.3	-4.0	17.8*	>50
Cc1[nH]c2ccccc2c1/C=C/c1nc2ccccc2c(=O)n1CCO	-10.5	i	-8.2	-44.8	16.9*	9.01*
COc1cccc(NC(=O)Nc2ccc3c(c2)N(C)C(=O)CS3)c1	-3.3	i	-24.6	-1.2	20.2*	>50
Cc1ccc(-c2cc(N)nc(-c3ccccc3)c2)cc1	nt	nt	20.3	nt	2.9	nt
O=C(c1ccco1)c1cc2c(ccc3ccccc32)oc1=O	30.2	i	-2.8	18.7	24.0*	21.1*
COc1ccc(N2CC(C(=O)N3CCN(c4ccccc4OC)CC3)CC2=O)cc1 (stereo unspecified)	nt	i	18.4	nt	-1.6	nt
COc1ccc(-n2c3c(cc(C(=O)NCC(=O)c4ccccc4)c2=O)C(=O)CC(C)(C)C3)cc1	nt	i	-0.1	nt	4.3	nt
CCOC(=O)C1CCN(c2cc(=O)n(C3CCCCC3)c(=O)[nH]2)CC1	3.1	i	-48.1	-1.5	51.1*	>50
